Assay [1] concerns NCI-H2228. Description: Antiproliferative activity against human NCI-H2228 cells assessed as inhibition of cell proliferation measured by CCK8 assay. The assay is classed as functional, cell-based. The method, boiled down:
(§1)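 Cell proliferation inhibition; IC50 given as mean ± SD of three independent experiments.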
On the technique in general: Tetrazolium dyes change colour on reduction, which living cells bring about.

For assay [2], the system named is BaF3. As to the kind of experiment: Antiproliferative activity against mouse BaF3 cells overexpressing ALK assessed as inhibition of cell proliferation measured by CCK8 assay. Format: functional, cell-based. The method, boiled down:
as §1

In assay [3] the test system is NCI-H2228. Description: Induction of apoptosis in human NCI-H2228 cells assessed as viable cells at 25 nM measured after 24 hrs by Annexin V-FITC/PI staining based flow cytometry assay (reference value: 95.6%). The assay is classed as functional. As to conditions: read-out: Activity. The method in brief:
(§2)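 After 24 h or 48 h exposure (5, 25, 50 nM; DMSO 0.01% control), NCI-H2228 cells were harvested, double-stained with Annexin V-FITC and PI and run on flow cytometry. Stage percentages quantified by software; three experiments, representative shown.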
(Flow cytometry measures light scatter and fluorescence of single cells or particles in a stream.)

Assay [4] deals with NCI-H2228. As to the kind of experiment: Induction of apoptosis in human NCI-H2228 cells assessed as early apoptotic cells at 25 nM measured after 24 hrs by Annexin V-FITC/PI staining based flow cytometry assay (reference value: 2.18%). Format: functional. The method, boiled down:
as §2

Assay [5] relates to NCI-H2228. As to the kind of experiment: Induction of apoptosis in human NCI-H2228 cells assessed as late apoptotic cells at 25 nM measured after 24 hrs by Annexin V-FITC/PI staining based flow cytometry assay (reference value: 2.02%). The assay is classed as functional. The method, boiled down: as §2
Assay [6] has as its system NCI-H2228. Description: Induction of apoptosis in human NCI-H2228 cells assessed as necrotic cells at 25 nM measured after 24 hrs by Annexin V-FITC/PI staining based flow cytometry assay (reference value: 0.21%). Format: functional. The method, boiled down:
as §2

The test system of assay [7] is NCI-H2228. Description: Induction of apoptosis in human NCI-H2228 cells assessed as viable cells at 25 nM measured after 48 hrs by Annexin V-FITC/PI staining based flow cytometry assay (reference value: 95.3%). Format: functional. As to conditions: read-out: Activity. The method, boiled down: as §2
For assay [8], the system named is NCI-H2228. Description: Induction of apoptosis in human NCI-H2228 cells assessed as early apoptotic cells at 25 nM measured after 48 hrs by Annexin V-FITC/PI staining based flow cytometry assay (reference value: 1.58%). Format: functional. The method in brief:
as §2

Assay [9] relates to NCI-H2228. As to the kind of experiment: Induction of apoptosis in human NCI-H2228 cells assessed as late apoptotic cells at 25 nM measured after 48 hrs by Annexin V-FITC/PI staining based flow cytometry assay (reference value: 0.23%). The assay is classed as functional. The method in brief: as §2
For assay [10], the system named is NCI-H2228. As to the kind of experiment: Induction of apoptosis in human NCI-H2228 cells assessed as necrotic cells at 25 nM measured after 48 hrs by Annexin V-FITC/PI staining based flow cytometry assay (reference value: 2.88%). Format: functional. The method, boiled down:
as §2

The record followed here is ChEMBL document CHEMBL4823286, “Synthesis and evaluation of novel 2,4-diaminopyrimidines bearing a sulfoxide moiety as anaplastic lymphoma kinase (ALK) inhibition agents” (Bioorg Med Chem Lett, 2021).

Each structure is given as a SMILES string.

`CC[S+]([O-])c1cc(F)ccc1Nc1nc(Nc2ccc(N(C)C3CCN(C)CC3)cc2OC)ncc1Cl` (configuration not stated): the results for the IC50 in assay [1] and in [2] were 1440 nM and 82 nM, respectively.

For `CC[S+]([O-])c1ccccc1Nc1nc(Nc2ccc(N3CCN(C)CC3)cc2OC)ncc1Cl` (configuration not stated), the values for the IC50 in [1] and in [2] were 35.2 nM and 13.1 nM, respectively.

For the molecule `CC[S+]([O-])c1cc(F)ccc1Nc1nc(Nc2ccc(N3CCC(N(C)C)CC3)cc2OC)ncc1Cl` (configuration not stated), the figures for the IC50 in assay [1] and in assay [2] were 337 nM and 79.4 nM, respectively.

As for `CC[S+]([O-])c1cc(F)ccc1Nc1nc(Nc2ccc(N3CCN(C)CC3)cc2OC)ncc1Cl` (configuration not stated), the 50% inhibitory concentration (IC50) is 104 nM in assay [1] and 48.9 nM in [2].

In the case of `CCSc1ccccc1Nc1nc(Nc2ccc(N3CCN(C)CC3)cc2OC)ncc1Cl`, the IC50 in [1] is 981 nM; in assay [2], 78 nM.

As for `COc1cc(N2CCC(N3CCN(C)CC3)CC2)ccc1Nc1ncc(Cl)c(Nc2ccccc2P(C)(C)=O)n1` [BRIGATINIB], the IC50 in [1] was 31.2 nM; in [2] it was 8.49 nM. Also, the viability at 0.025 µM was 81.9% in assay [3] and 52% in assay [7]. Besides, the Activity is listed as 14.4% in assay [4]; 3.47% in assay [5]; 0.2% in [6]; 12.7% in [8]; 31% in [9]; 4.32% in [10].

For the molecule `COc1cc(N2CCN(C)CC2)ccc1Nc1ncc(Cl)c(Nc2ccccc2[S+]([O-])C(C)C)n1` (configuration not stated), the results for the 50% inhibitory concentration (IC50) in assay [1] and in assay [2] were 82.9 nM and 32.3 nM, respectively.

For the molecule `CC[S+]([O-])c1ccccc1Nc1nc(Nc2ccc(N3CCCN(C)CC3)cc2OC)ncc1Cl` (configuration not stated), the results for the IC50 in assay [1] and in assay [2] were 51.5 nM and 23.5 nM, respectively.

Regarding `CC[S+]([O-])c1ccccc1Nc1nc(Nc2ccc(N(C)CCN(C)C)cc2OC)ncc1Cl` (configuration not stated), the values for the half-maximal inhibitory concentration (IC50) in assay [1] and in assay [2] were 69.3 nM and 26.3 nM, respectively.

Consider `CCC(=O)Nc1cc(Nc2ncc(Cl)c(Nc3ccc(F)cc3[S+]([O-])CC)n2)c(OC)cc1N(C)CCN(C)C` (configuration not stated), for which the values for the 50% inhibitory concentration (IC50) in assay [1] and in [2] were 48.1 nM and 47.2 nM, respectively.

Take `Cc1cc(Nc2ncc(Cl)c(Nc3ccccc3S(=O)(=O)C(C)C)n2)c(OC(C)C)cc1C1CCNCC1` [CERITINIB]: the IC50 in assay [1] turned out to be 22.1 nM; in [2], 7.11 nM.

Turning to `CCC(=O)Nc1cc(Nc2ncc(Cl)c(Nc3ccccc3[S+]([O-])CC)n2)c(OC)cc1N(C)CCN(C)C` (configuration not stated), the IC50 in [1] amounted to 55.4 nM; in assay [2], 35.4 nM.

For the molecule `CC[S+]([O-])c1cc(F)ccc1Nc1nc(Nc2ccc(N3CCCN(C)CC3)cc2OC)ncc1Cl` (configuration not stated), the 50% inhibitory concentration (IC50) in assay [1] was found to be 64.5 nM; in assay [2], 26.7 nM.

Consider `CC[S+]([O-])c1cc(F)ccc1Nc1nc(Nc2ccc(N3CCN(C(C)=O)CC3)cc2OC)ncc1Cl` (configuration not stated), for which the concentration for half-maximal inhibition (IC50) in assay [1] worked out at 704 nM; in assay [2], 85.7 nM.

On to `CC[S+]([O-])c1cc(F)ccc1Nc1nc(Nc2ccc(N(C)CCN(C)C)cc2OC)ncc1Cl` (configuration not stated), for which the IC50 turned out to be 84.3 nM in [1] and 34.7 nM in assay [2].

`CC[S+]([O-])c1cc(Cl)ccc1Nc1nc(Nc2ccc(N3CCN(C)CC3)cc2OC)ncc1Cl` (configuration not stated): the IC50 is 134 nM in [1] and 128 nM in assay [2].

`CC[S+]([O-])c1ccccc1Nc1nc(Nc2cc(N)c(N(C)CCN(C)C)cc2OC)ncc1Cl` (configuration not stated): the values for the half-inhibitory concentration (IC50) in assay [1] and in assay [2] were 2630 nM and 75 nM, respectively.

What is called IC50 is the midpoint of a concentration-inhibition curve.
